Data published in PMC9977181 (Science Advances, 2023).

What was measured:
[1] = target: T1, ATM (Homo sapiens, UniProt Q13315); test: ATM-SPARK reporter imaging in living HEK293 cells, ATM activated by etoposide; assay type: cell-based
[2] = target: DNA-PK (Homo sapiens, UniProt P78527); test: Western blot of phosphorylated DNA-PK; assay type: cell-based; details: HEK293 cells, NCS-induced DNA damage
Procedure, shortened: (§1)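 HEK293 cells were pretreated 1 h with a test compound titration starting at 1 μM, then given NCS (500 ng/ml) for 1 h. Lysates were resolved on 4–12% bis-tris gels, probed with primary antibodies (1:1000) and HRP secondaries, and detected by ECL on film. The phospho/total band ratio was normalized to DMSO-treated cells. IC50 was obtained by nonlinear fit.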

[3] = target: T1, ATM; test: Western blot of phosphorylated ATM; assay type: cell-based
Procedure, shortened: as §1

[4] = target: T1, ATM; test: ATM-SPARK ATM activity in HeLa or T98G cancer cells preincubated with inhibitor; assay type: cell-based; details: HeLa and T98G cells, ATM activated using etoposide
[5] = target: ATR (Homo sapiens, UniProt Q13535); test: Western blot of phosphorylated ATR; assay type: cell-based; details: HEK293 cells, NCS-induced DNA damage
Procedure, shortened: as §1

[6] = tested on: HeLa cells; test: HeLa cell growth assay; assay type: cell-based, human
[7] = tested on: ATM-deficient MDA-MB-231 cells; test: Growth inhibition with NCS in ATM-deficient MDA-MB-231 cells; assay type: cell-based, human; details: ATM-deficient cell line
[8] = target: T1, ATM; assay type: cell-based; details: HEK293 cells preincubated with NCS
[9] = target: T1, ATM; test: ATM-SPARK activation by DNA-damaging drugs in U87 cells; assay type: cell-based

T1 sequence (Q13315 whole entry): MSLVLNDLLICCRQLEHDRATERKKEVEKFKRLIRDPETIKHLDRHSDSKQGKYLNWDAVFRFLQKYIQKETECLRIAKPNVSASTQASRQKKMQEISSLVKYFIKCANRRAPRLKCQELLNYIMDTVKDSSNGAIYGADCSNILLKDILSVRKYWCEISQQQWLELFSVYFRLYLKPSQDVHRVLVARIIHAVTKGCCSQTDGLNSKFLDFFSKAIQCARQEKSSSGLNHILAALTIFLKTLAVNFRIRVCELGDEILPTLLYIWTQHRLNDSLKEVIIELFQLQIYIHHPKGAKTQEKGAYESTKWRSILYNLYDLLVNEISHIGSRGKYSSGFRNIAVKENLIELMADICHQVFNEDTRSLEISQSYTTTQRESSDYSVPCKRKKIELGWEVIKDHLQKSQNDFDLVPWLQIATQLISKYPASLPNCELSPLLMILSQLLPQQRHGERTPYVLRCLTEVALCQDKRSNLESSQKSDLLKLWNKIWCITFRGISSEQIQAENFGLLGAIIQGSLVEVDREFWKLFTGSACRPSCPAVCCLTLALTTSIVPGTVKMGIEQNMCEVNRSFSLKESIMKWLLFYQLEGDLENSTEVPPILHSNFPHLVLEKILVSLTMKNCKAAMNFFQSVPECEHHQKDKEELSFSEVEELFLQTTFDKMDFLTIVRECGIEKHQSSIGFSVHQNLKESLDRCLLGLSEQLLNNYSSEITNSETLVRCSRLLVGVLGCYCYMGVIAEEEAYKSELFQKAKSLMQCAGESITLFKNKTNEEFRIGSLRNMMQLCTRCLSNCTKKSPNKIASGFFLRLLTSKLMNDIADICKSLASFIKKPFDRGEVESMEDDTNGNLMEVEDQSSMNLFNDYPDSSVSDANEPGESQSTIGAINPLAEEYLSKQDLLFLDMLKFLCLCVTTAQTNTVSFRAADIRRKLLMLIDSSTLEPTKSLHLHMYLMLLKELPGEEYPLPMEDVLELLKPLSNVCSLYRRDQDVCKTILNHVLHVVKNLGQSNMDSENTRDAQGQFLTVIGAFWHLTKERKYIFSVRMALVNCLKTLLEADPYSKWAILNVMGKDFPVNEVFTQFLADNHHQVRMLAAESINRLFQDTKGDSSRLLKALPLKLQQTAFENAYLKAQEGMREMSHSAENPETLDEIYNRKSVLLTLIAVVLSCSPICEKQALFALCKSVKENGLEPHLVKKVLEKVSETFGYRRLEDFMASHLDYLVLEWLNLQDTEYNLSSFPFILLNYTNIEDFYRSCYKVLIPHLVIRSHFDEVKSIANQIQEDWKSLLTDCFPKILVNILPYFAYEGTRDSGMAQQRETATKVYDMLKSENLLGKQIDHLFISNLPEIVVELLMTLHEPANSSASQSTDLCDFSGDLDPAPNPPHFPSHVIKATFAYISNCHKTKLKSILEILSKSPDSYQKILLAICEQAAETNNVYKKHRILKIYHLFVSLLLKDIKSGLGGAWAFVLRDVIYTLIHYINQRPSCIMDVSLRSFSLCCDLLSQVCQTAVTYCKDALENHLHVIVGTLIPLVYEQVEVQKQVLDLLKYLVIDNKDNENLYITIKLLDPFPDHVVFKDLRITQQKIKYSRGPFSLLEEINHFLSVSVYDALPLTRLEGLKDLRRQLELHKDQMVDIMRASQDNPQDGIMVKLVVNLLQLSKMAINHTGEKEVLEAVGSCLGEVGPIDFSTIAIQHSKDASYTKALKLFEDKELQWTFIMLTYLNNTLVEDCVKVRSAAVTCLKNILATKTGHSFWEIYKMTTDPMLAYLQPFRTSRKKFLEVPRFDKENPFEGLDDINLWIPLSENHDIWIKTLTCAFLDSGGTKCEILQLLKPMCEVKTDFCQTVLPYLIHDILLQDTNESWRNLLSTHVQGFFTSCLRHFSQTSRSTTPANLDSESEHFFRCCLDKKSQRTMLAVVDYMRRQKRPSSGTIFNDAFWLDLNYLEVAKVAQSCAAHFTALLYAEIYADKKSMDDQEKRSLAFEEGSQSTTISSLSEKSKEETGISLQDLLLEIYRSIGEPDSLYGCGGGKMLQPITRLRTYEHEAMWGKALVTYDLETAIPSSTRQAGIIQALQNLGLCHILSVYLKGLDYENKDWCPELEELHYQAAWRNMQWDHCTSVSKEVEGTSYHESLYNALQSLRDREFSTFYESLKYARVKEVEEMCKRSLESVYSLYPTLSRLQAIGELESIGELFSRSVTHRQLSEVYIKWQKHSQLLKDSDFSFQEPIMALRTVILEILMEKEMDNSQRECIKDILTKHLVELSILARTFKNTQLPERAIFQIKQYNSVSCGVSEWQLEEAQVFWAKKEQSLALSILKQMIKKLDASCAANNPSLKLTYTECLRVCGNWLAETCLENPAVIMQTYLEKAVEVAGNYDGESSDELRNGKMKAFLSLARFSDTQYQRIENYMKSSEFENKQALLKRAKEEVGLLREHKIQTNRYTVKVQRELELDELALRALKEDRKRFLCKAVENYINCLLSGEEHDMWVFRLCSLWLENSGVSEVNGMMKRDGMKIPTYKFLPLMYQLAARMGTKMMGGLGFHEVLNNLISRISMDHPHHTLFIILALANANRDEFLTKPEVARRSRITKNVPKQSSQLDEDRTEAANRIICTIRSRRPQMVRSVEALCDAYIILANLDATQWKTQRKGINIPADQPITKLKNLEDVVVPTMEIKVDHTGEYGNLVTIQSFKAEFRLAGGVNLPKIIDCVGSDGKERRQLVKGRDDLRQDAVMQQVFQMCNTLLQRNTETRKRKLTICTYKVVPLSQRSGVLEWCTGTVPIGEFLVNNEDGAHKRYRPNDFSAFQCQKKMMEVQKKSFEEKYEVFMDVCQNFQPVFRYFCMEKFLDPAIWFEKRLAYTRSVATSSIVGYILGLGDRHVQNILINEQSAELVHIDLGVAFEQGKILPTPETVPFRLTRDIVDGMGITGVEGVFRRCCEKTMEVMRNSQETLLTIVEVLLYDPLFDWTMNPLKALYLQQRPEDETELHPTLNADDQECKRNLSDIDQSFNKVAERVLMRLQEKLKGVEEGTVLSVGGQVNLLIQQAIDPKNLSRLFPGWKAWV

Molecule: O=C1NC(=O)/C(=C\c2ccc3nccnc3c2)S1 [AS605240]
- ATM activity in inhibitor-incubated cells (ATM-SPARK signal), screening ([1]; 1 μM compound): blocked ATM

Molecule: COc1ccc(-c2ccc3ncc4c(c3c2)n(-c2ccc(N3CCNCC3)c(C(F)(F)F)c2)c(=O)n4C)cn1 [BGT226]
- fold lower activity against DNA-PK than against ATM [2]: 30 fold
- IC50 [3]: 3.1 ± 0.8 nM
- activity against ATM in cancer cells (ATM-SPARK) [4]: potent activity against ATM
- inhibition of ATR (pATR 1989 Western blot) [5]: no inhibitory activity
- sensitization of growth inhibition in response to NCS treatment ([6]; NCS + 4 nM or 11 nM inhibitor (fig. S26)): sensitizes
- effect in growth inhibition when combined with NCS [7]: lost

Molecule: O=c1cc(-c2cccc3c2Sc2ccccc2S3)oc(N2CCOCC2)c1 [KU-55933]
- half-time of ATM-SPARK droplet disassembly [8]: ~ 1.5 min
- time to disassembly of ATM-SPARK reporter droplets after inhibitor addition [8]: ≤ 4 min

Molecule: CN1CCN(c2ccc(-n3cc(-c4ccncc4OCC4CCNCC4)cn3)cc2)CC1 [MELK-8A]
- inhibitory activity against ATM (ATM-SPARK signal) [1]: no activity against ATM

Molecule: CC[C@@]1(O)C(=O)OCc2c1cc1n(c2=O)Cc2cc3ccccc3nc2-1 [camptothecin]
- activation of ATM (ATM-SPARK signal) [9]: failed to activate ATM

Molecule: neocarzinostatin [NCS]
- inhibition of cancer cell proliferation by NCS itself ([6]; NCS 180 ng/ml, 3 days): ~ 35%
